This is an account of results in ChEMBL document CHEMBL1800057, “Discovery of dual inducible/neuronal nitric oxide synthase (iNOS/nNOS) inhibitor development candidate 4-((2-cyclobutyl-1H-imidazo[4,5-b]pyrazin-1-yl)methyl)-7,8-difluoroquinolin-2(1H)-one (KD7332) part 2: identification of a novel, potent, and selective series of benzimidazole-quinolinone …” (J Med Chem, 2010).

Data set [1] addresses Nitric oxide synthase, inducible (Homo sapiens, UniProt P35228). Briefly: Inhibition of human iNOS expressed in HEK293 cells assessed as inhibition of nitric oxide production after 18 hrs using 2,3-diaminonaphthalene by fluorescence assay. In kind it is cell-based. The method, boiled down:
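HEK293 cells grown to ~70% confluence in DMEM/10% FBS with pen/strep, transiently transfected with 10 μg human or murine iNOS plasmid plus Fugene 6 for 4 h at 37 °C, 10% CO2. Cells replated at 5e5 cells/mL and dosed with compound at once; 1400W (100 μM final) as positive control. After 18 h, DAN (10 μg/mL final) in HCl (0.1 N final) added for 20 min at room temperature. Fluorescence read after NaOH (0.12 N final).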

In data set [2] the target is T1, Nitric oxide synthase 1 (Homo sapiens, UniProt P29475). Briefly: Inhibition of human nNOS expressed in HEK293 cells assessed as inhibition ionomycin induced nitric oxide production incubated for 24 hrs measured after 18 hrs of ionomycin challenge using 2,3-diaminonaphthalene by fluorescence assay. In kind it is cell-based. The method, boiled down: (§1)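 HEK293 cells transfected for 4 h at 37 °C with human nNOS (10 μg) or human eNOS (15 μg) plasmid (Fugene 6, 3:1). Cells replated at 5e5 cells/mL and dosed with compound at once; SEITU (100 μM final) as positive control. After 24 h, cells activated with A23187 (83 nM final) for eNOS or ionomycin (30 μM final) for nNOS. NO read 18 h later as nitrite-DAN fluorescence.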
T1 sequence (P29475 whole entry): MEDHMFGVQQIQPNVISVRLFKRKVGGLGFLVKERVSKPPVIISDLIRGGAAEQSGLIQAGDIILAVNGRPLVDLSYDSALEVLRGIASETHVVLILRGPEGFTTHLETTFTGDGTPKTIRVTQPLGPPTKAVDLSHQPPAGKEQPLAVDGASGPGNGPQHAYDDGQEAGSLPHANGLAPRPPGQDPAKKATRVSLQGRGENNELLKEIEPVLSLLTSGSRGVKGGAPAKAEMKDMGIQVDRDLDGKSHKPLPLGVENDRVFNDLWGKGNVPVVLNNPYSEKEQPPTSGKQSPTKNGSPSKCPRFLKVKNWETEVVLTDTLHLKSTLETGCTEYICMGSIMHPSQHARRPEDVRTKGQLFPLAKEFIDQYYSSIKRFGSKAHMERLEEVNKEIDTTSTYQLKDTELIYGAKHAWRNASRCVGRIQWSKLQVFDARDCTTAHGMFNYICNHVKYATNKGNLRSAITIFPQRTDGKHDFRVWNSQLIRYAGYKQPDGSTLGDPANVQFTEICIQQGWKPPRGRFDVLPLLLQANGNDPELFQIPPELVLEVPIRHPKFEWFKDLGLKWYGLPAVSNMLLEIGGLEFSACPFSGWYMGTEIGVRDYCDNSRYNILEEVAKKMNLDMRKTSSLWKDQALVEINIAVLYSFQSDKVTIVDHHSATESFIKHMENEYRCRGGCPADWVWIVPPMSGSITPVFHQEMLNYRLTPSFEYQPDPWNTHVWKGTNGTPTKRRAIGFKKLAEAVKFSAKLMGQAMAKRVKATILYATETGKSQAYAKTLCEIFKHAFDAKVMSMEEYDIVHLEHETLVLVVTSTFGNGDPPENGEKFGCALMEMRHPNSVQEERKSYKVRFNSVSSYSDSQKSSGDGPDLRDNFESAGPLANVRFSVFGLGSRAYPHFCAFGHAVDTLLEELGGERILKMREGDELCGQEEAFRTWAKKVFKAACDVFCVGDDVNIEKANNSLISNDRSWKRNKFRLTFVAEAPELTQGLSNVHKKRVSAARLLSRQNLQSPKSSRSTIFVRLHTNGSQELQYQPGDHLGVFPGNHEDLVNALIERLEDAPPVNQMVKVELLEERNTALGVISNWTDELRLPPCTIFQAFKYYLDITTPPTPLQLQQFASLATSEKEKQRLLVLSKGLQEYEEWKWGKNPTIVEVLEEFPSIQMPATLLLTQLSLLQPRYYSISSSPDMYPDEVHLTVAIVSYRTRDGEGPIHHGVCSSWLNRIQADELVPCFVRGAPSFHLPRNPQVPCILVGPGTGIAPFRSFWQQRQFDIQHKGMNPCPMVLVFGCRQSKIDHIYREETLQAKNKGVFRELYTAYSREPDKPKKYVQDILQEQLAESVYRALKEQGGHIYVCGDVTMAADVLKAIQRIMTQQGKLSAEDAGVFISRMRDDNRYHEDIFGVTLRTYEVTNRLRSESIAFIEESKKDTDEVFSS

The target of a further data set is T2, Nitric oxide synthase 3 (Homo sapiens, UniProt P29474).
T2 sequence (P29474 whole entry): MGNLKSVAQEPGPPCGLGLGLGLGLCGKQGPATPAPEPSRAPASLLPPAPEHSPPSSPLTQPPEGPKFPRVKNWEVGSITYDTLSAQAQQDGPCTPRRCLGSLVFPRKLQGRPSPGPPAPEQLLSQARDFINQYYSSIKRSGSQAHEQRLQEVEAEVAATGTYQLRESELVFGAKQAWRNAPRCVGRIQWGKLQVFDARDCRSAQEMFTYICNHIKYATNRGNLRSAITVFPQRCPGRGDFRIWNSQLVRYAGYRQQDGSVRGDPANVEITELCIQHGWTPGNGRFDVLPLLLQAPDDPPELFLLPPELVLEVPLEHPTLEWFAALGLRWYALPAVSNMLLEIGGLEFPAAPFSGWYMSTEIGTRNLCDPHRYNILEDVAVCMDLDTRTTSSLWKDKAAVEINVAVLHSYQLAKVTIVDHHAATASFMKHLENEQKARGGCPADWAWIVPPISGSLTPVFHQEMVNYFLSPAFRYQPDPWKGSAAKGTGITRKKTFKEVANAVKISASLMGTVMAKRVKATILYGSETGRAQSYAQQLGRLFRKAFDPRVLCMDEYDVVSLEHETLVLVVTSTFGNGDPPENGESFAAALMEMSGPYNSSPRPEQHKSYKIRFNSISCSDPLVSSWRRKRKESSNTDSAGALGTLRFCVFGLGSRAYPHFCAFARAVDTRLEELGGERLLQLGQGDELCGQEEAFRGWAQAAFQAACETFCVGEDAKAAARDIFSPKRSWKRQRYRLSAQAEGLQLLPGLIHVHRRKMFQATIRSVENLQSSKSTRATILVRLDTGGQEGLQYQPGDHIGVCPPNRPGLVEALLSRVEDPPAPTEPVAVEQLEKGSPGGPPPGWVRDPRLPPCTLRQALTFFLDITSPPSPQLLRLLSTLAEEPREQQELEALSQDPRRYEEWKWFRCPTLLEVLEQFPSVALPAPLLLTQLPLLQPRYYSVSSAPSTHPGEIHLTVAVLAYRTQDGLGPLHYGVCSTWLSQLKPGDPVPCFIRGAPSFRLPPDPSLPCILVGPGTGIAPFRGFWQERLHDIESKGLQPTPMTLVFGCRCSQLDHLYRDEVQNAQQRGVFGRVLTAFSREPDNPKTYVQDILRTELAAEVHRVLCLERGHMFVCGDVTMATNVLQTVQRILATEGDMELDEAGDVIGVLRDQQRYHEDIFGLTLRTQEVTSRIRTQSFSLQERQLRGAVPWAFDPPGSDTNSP
Briefly: Inhibition of human eNOS expressed in HEK293 cells assessed as inhibition A23187 induced nitric oxide production incubated for 24 hrs measured after 18 hrs of […] challenge using 2,3-diaminonaphthalene by fluorescence assay. In kind it is cell-based. In outline:
as §1

A further data set deals with Liver. Briefly: Half life in mouse liver microsomes assessed as formation of oxidation product and glucuronide conjugate. In kind it is ADME, Microsome. In outline: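 Mouse liver microsomes run under combined phase I oxidation and phase II glucuronide conjugation; half-life reported in minutes.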
The species entered for data set [3] is Homo sapiens. Briefly: Ratio of IC50 for human eNOS to EC50 for human iNOS.
For data set [4], the species on record is Homo sapiens. Briefly: Ratio of IC50 for human nNOS to EC50 for human iNOS.
Data set [5] deals with T3, Nitric oxide synthase 3 (Homo sapiens) (UniProt P29474).
T3 sequence (whole entry): T2 sequence (P29474 whole entry)
Briefly: Inhibition of human eNOS expressed in HEK293 cells assessed as inhibition A23187 induced nitric oxide production at 100 uM incubated for 24 hrs measured after 18 hrs of […] challenge using 2,3-diaminonaphthalene by fluorescence assay. Format: cell-based.

Data set [6] concerns the target T1, Nitric oxide synthase 1. Briefly: Inhibition of human nNOS expressed in HEK293 cells assessed as inhibition ionomycin induced nitric oxide production at 10 uM incubated for 24 hrs measured after 18 hrs of ionomycin challenge using 2,3-diaminonaphthalene by fluorescence assay. Format: cell-based.

Sequence of Nitric oxide synthase, inducible (P35228 whole entry): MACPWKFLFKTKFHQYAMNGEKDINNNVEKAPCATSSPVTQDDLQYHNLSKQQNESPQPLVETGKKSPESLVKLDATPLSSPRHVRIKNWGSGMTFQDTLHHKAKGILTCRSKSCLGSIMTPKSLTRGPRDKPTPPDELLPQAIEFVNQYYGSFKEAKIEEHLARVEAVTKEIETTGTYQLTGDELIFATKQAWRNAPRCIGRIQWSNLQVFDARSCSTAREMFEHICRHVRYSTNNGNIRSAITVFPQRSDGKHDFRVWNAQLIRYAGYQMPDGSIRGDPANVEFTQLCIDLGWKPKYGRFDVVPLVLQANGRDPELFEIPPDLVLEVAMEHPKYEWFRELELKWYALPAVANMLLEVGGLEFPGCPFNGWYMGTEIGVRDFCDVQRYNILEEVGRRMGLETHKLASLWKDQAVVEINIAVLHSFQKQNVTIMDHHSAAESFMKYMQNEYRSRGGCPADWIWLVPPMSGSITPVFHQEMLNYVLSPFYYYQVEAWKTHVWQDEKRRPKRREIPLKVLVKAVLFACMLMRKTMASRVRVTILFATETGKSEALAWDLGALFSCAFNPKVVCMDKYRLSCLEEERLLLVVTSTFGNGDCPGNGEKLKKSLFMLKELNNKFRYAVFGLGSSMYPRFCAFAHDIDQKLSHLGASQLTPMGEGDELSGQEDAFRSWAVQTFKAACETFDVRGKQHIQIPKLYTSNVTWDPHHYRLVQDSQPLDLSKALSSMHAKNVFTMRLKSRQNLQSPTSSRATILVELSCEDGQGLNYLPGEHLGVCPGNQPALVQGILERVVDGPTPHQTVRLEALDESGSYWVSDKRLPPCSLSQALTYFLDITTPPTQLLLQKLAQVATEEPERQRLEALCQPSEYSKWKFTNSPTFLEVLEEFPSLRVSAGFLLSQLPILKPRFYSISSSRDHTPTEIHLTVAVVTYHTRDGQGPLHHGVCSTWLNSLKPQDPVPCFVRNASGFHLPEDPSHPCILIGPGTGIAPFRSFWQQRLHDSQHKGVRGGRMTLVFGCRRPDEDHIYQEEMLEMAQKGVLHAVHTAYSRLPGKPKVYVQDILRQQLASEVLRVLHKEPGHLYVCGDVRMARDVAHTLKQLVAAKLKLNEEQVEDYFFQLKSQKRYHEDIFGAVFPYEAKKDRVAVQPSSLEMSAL

One may read the EC50 as the concentration needed to bring the measured effect to its halfway point. Usually inhibition stands for the share of the control response that was lost under treatment. Take `Cc1ccncc1-c1nc2ccccc2n1Cc1cc(=O)[nH]c2c(F)c(F)ccc12`: the 50% effective concentration (EC50) in data set [1] is 12 µM; at Nitric oxide synthase 1 [2] it was more than 10 µM; on Nitric oxide synthase 3, more than 100 µM. The t1/2 with Liver was more than 2 h. Moreover, the Ratio EC50 was more than 8 in the data set listed under Homo sapiens [3] and more than 1 in the data set filed under Homo sapiens [4]. The inhibition (in data set [5]; at Nitric oxide synthase 1 [6]) was less than 50% throughout.
Consider `Cn1cncc1-c1nc2ccccc2n1Cc1cc(=O)[nH]c2c(F)c(F)ccc12`, for which the 50% effective concentration (EC50) in data set [1] is 5.9 µM; on Nitric oxide synthase 1 [2] it was more than 10 µM; at Nitric oxide synthase 3 it was 5.8 µM. Moreover, the t1/2 in the data set on Liver was more than 2 h. Also, the Ratio EC50 came out at 1 in the data set filed under Homo sapiens [3] and 5.3 in the data set listed under Homo sapiens [4]. In addition, at Nitric oxide synthase 1 [6], the inhibition was less than 50%.
Regarding `O=c1cc(Cn2c(-c3cncs3)nc3ccccc32)c2ccc(F)c(F)c2[nH]1`, the EC50 in data set [1] is 8.6 µM; on Nitric oxide synthase 1 [2], more than 10 µM; at Nitric oxide synthase 3 it was more than 100 µM. Further, in the data set with Liver, the t1/2 was 0.717 h. The Ratio EC50 in the data set filed under Homo sapiens [3] and in the data set filed under Homo sapiens [4] was more than 12 throughout. For the same compound, the inhibition (in data set [5]; on Nitric oxide synthase 1 [6]) was less than 50% throughout.
Turning to `O=c1cc(Cn2c(CC3CCCC3)nc3ccccc32)c2ccc(F)c(F)c2[nH]1`, the 50% effective concentration (EC50) in data set [1] was 1.77 µM; on Nitric oxide synthase 1 [2] it was more than 10 µM; on Nitric oxide synthase 3, more than 100 µM. Moreover, the t1/2 with Liver is more than 2 h. Further, the Ratio EC50 was more than 56 in the data set listed under Homo sapiens [3] and more than 6 in the data set filed under Homo sapiens [4]. In addition, the inhibition (in data set [5]; on Nitric oxide synthase 1 [6]) was less than 50% each time.
As for `O=c1cc(Cn2c(C3CCC3)nc3cccnc32)c2ccc(F)c(F)c2[nH]1`, the values for the EC50 (in data set [1]; at Nitric oxide synthase 1 [2]; on Nitric oxide synthase 3) were 0.18 µM, 1.3 µM and more than 100 µM, respectively. In addition, the t1/2 in the data set with Liver is 0.833 h. Moreover, the results for the Ratio EC50 in the data set filed under Homo sapiens [3] and in the data set filed under Homo sapiens [4] were more than 560 and 7.2, respectively. The inhibition in data set [5] is less than 50%.
Turning to `O=c1cc(Cn2c(C3CCC3)nc3c(C(F)(F)F)ccnc32)c2ccc(F)c(F)c2[nH]1`, the EC50 was 0.15 µM in data set [1], 2 µM on Nitric oxide synthase 1 [2] and more than 100 µM at Nitric oxide synthase 3. The t1/2 in the data set on Liver was 1.43 h. Moreover, the Ratio EC50 in the data set listed under Homo sapiens [3] is more than 670; in the data set filed under Homo sapiens [4] it was 13. Further, the inhibition in data set [5] is less than 50%.
For the compound `O=c1cc(Cn2c(-c3cccnc3)nc3ccccc32)c2ccc(F)c(F)c2[nH]1`, the EC50 was 9.3 µM in data set [1], more than 10 µM on Nitric oxide synthase 1 [2] and more than 100 µM on Nitric oxide synthase 3. For the same compound, in the data set on Liver, the t1/2 is more than 2 h. Moreover, the values for the Ratio EC50 in the data set listed under Homo sapiens [3] and in the data set filed under Homo sapiens [4] were more than 11 and more than 1, respectively. Also, the inhibition (in data set [5]; at Nitric oxide synthase 1 [6]) was less than 50% throughout.
In the case of `CCc1nc2ccccc2n1Cc1cc(=O)[nH]c2c(F)c(F)ccc12`, the EC50 was 4.3 µM in data set [1], more than 10 µM at Nitric oxide synthase 1 [2] and 1.6 µM on Nitric oxide synthase 3. Further, in the data set with Liver, the t1/2 is more than 2 h. For the same compound, the Ratio EC50 was 0.4 in the data set listed under Homo sapiens [3] and more than 2 in the data set filed under Homo sapiens [4]. For the same compound, the inhibition at Nitric oxide synthase 1 [6] is less than 50%.
For `O=c1cc(Cn2c(-c3ccccn3)nc3ccccc32)c2ccc(F)c(F)c2[nH]1`, the results for the EC50 (in data set [1]; at Nitric oxide synthase 1 [2]; at Nitric oxide synthase 3) were 18 µM, more than 10 µM and more than 100 µM, respectively. For the same compound, the t1/2 with Liver turned out to be 1.1 h. The results for the Ratio EC50 in the data set filed under Homo sapiens [3] and in the data set filed under Homo sapiens [4] were more than 6 and more than 0.5, respectively. The inhibition (in data set [5]; on Nitric oxide synthase 1 [6]) was less than 50% in each case.
